Assay results as given in ChEMBL document CHEMBL3286362, “Farnesyltransferase inhibitors: CAAX mimetics based on different biaryl scaffolds” (Bioorg Med Chem Lett, 2014).
Calls of active or inactive are those of the source. The calls are words filed in the database; no cut-off is given here.

Tests used:
[1] = target: T1, Protein farnesyltransferase (Homo sapiens, UniProt P49354+P49356); assay: Inhibition of recombinant FTase (unknown origin) at 20 uM by spectrofluorimetric analysis relative to control; assay type: protein-complex assay
How it was run: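 Fluorescence-based FTase activity assay; free acids screened at a single 20 µM concentration and percent inhibition determined.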

[2] = (§1) Growth inhibition of RASMC after 72 hrs by Coulter counting analysis; assay type: functional, Rattus norvegicus
How it was run: (§2)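 Proliferation of cultured rat aortic smooth muscle cells, with test agents given as isopropyl esters to aid membrane permeability; IC50 values derived.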

[3] = organism: Rattus norvegicus; assay: Inhibition of FTase-mediated RAS prenylation in RASMC at 2 uM after 72 hrs by Western blotting analysis
How it was run: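 Rat aortic smooth muscle cells were incubated for 72 h with or without test ester (25–400 µM) or with the HMG-CoA reductase inhibitor simvastatin (2 µM) as positive control. Total cell lysates were then prepared and Ras prenylation was assessed by western blot using an anti-Ras antibody (clone RAS10).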

[4] = organism: Rattus norvegicus; assay: as §1; assay type: functional; how it was run: as §2
[5] = target: T1, Protein farnesyltransferase; assay: Inhibition of recombinant FTase (unknown origin) by spectrofluorimetric analysis; assay type: protein-complex assay
[6] = organism: Rattus norvegicus; assay: (§3) Inhibition of FTase-mediated RAS prenylation in RASMC after 72 hrs by Western blotting analysis
How it was run: (§4)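 Rat aortic SMCs incubated 72 h with 25 to 400 µM of test ester or without it, alongside simvastatin 2 µM as positive control. Total cell lysates were prepared and Ras prenylation was assessed by Western blot with anti-Ras antibody (clone RAS10).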

[7] = as §3; set-up: species or system Rattus norvegicus; how it was run: as §4

Row | inhibition [1] [%] | Structure (SMILES) | IC50 [2] [µM] | other results
1 | 51.5 | CSCC[C@H](NC(=O)c1ccc(OCC2COc3ccccc3O2)cc1-c1ccco1)C(=O)O (stereo not given in full) | – | –
2 | 90 | CSCC[C@H](NC(=O)c1ccc(OCC2COc3ccccc3O2)cc1-c1cccs1)C(=O)O (stereo not given in full) | – | –
3 | 53.8 | CSCC[C@H](NC(=O)c1ccc(NC(=O)Cc2csc(N)n2)cc1-c1cccs1)C(=O)O | – | –
4 | 15.4 | CSCC[C@H](NC(=O)c1ccc(NC(=O)Cc2csc(N)n2)cc1-c1ccco1)C(=O)O | – | –
5 | 48.7 | CSCC[C@H](NC(=O)c1ccc(OCC2COc3ccccc3O2)cc1-c1ccoc1)C(=O)O (stereo not given in full) | – | –
6 | 20.9 | CSCC[C@H](NC(=O)c1ccc(NC(=O)Cc2csc(N)n2)cc1-c1ccsc1)C(=O)O | – | –
7 | 90.4 | CSCC[C@H](NC(=O)c1ccc(NC(=O)Cc2csc(N)n2)cc1-c1cccc2ccccc12)C(=O)O | – | –
8 | 41.7 | CSCC[C@H](NC(=O)c1ccc(OCC2COc3ccccc3O2)cc1-c1cccc2ccccc12)C(=O)O (stereo not given in full) | – | –
9 | 0 | CSCC[C@H](NC(=O)c1ccc(NC(=O)Cc2csc(N)n2)cc1-c1cncc2ccccc12)C(=O)O | – | –
10 | 14.5 | CSCC[C@H](NC(=O)c1ccc(OCC2COc3ccccc3O2)cc1-c1cncc2ccccc12)C(=O)O (stereo not given in full) | – | –
11 | 98.7 | CSCC[C@H](NC(=O)c1ccc(NC(=O)Cc2csc(N)n2)cc1-c1ccoc1)C(=O)O | – | IC50 [5]: 2.8 µM
12 | 96.6 | CSCC[C@H](NC(=O)c1ccc(OCC2COc3ccccc3O2)cc1-c1ccsc1)C(=O)O (stereo not given in full) | – | IC50 [5]: 5 µM

Second part, the molecule before the results:

Row | Structure (SMILES) | inhibition [1] [%] | IC50 [2] [µM] | other results
13 | CSCC[C@H](NC(=O)c1ccc(NC(=O)Cc2csc(N)n2)cc1-c1ccco1)C(=O)OC(C)C | – | 110 | –
14 | CSCC[C@H](NC(=O)c1ccc(NC(=O)Cc2csc(N)n2)cc1-c1cccc2ccccc12)C(=O)OC(C)C | – | 81 | –
15 | CSCC[C@H](NC(=O)c1ccc(OCC2COc3ccccc3O2)cc1-c1cccs1)C(=O)OC(C)C (stereo not given in full) | – | 81 | –
16 | CSCC[C@H](NC(=O)c1ccc(OCC2COc3ccccc3O2)cc1-c1cccc2ccccc12)C(=O)OC(C)C (stereo not given in full) | – | 155 | –
17 | CSCC[C@H](NC(=O)c1ccc(NC(=O)Cc2csc(N)n2)cc1-c1cccs1)C(=O)OC(C)C | – | 200 | –
18 | CCC(C)(C)C(=O)O[C@H]1C[C@@H](C)C=C2C=C[C@H](C)[C@H](CC[C@@H]3C[C@@H](O)CC(=O)O3)[C@H]21 | – | – | inhibition [3]: Active
19 | CSCC[C@H](NC(=O)c1ccc(OCC2COc3ccccc3O2)cc1-c1cncc2ccccc12)C(=O)OC(C)C (stereo not given in full) | – | – | growth inhibition (GI) [4]: inactive
20 | CSCC[C@H](NC(=O)c1ccc(OCC2COc3ccccc3O2)cc1-c1ccoc1)C(=O)OC(C)C (stereo not given in full) | – | 61 | –
21 | CSCC[C@H](NC(=O)c1ccc(OCC2COc3ccccc3O2)cc1-c1ccco1)C(=O)OC(C)C (stereo not given in full) | – | 99 | –
22 | CSCC[C@H](NC(=O)c1ccc(OCC2COc3ccccc3O2)cc1-c1ccsc1)C(=O)OC(C)C (stereo not given in full) | – | – | growth inhibition (GI) [4]: inactive
23 | CSCC[C@H](NC(=O)c1ccc(NC(=O)Cc2csc(N)n2)cc1-c1ccoc1)C(=O)OC(C)C | – | 259 | inhibition [6]: Dose-dependent effect; IC50 [7]: 100 µM; growth inhibition (GI) [4]: Dose-dependent effect
24 | CSCC[C@H](NC(=O)c1ccc(NC(=O)Cc2csc(N)n2)cc1-c1ccsc1)C(=O)OC(C)C | – | 123 | –
25 | CSCC[C@H](NC(=O)c1ccc(NC(=O)Cc2csc(N)n2)cc1-c1cncc2ccccc12)C(=O)OC(C)C | – | 252 | –
